APP 5'UTR act: APP 5'UTR luciferase reporter activation; SH-SY5Y APP 5'UTR luciferase reporter, luminescence; zero percent = DMSO vehicle wells; AID 1276; actives 1% (n = 190,000); activation, % at 2 µM;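 active means activation above a set limit, based on mean plus 3 SD of controls, cut at about 140% in these data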
STAT1 act: STAT1 signaling activation. NIH 3T3 STAT1-luciferase reporter, IFN-gamma, luminescence; 100% = IFN-gamma alone, no compound. actives 2.6% (n = 200,000). activation (% of control), % at 5.5 µM;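 active means activation above the screen-wide mean activation plus 3 SD, cut at about 130% in these data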;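 further: raw ratio to IFN-gamma control signal so 100% means no change and 0% no light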
NF-kB expr up: compounds increasing NF-kB expression in human neuronal cells. actives 1.6% (n = 190,000). fold change at 12.5 µM. AID 1239. NF-kB reporter expression; active compounds read high; in the data active means fold change above about 3.3
AHR activator: human AHR activation. P35869. AHR-responsive luciferase reporter cells, luminescence. activation, % at 5 µM. actives 2.5% (n = 320,000). AID 2796; in the data active means activation above about 47%;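 further: 0% = vehicle wells and 100% = reference agonist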
PERK inh: inhibitors of human PERK kinase | Q9NZJ5 | CHO PERK-DD fusion, SEAP luminescence translation reporter | inhibition, % at 5.6 µM | actives 0.17% (n = 220,000) | AID 1416;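 active means inhibition above the mean inhibition of all tested compounds plus 3 SD, set separately per screening campaign, cut at about 2.9% in these data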;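 further: PERK kinase domain activated by AP20187 dimerizer at 100 nM; 0% = DMSO with dimerizer and 100% = rapamycin at 8.4 µM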
MDM2 E3 inh: blocks human Mdm2 ubiquitin ligase activity | Q00987 | cell-based MDM2 ubiquitination luciferase reporter, 2 h; 0 = plate control, 100 = twice control, blank-subtracted | signal enhancement, % at 5 µM | actives 0.11% (n = 210,000) | AID 1230;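 active means signal enhancement of 30% or more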;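 further: luminescence tracks abundance of the self-degrading MDM2-luciferase fusion protein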
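Test system: stable mammalian line carrying autodegrading MDM2–luciferase fusion reporter; quantity: 2000 cells in each well; times: 4 h cell settling then 2 h compound exposure, 37 °C; detection: luminescence with SteadyLite reagent, 15 min at room temperature; evaluation: percent signal gain over controls, blank-subtracted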
* marks the source's active call; other numbers are inactive results; / = not tested or not shown. In the library only some 4.5% were active in any assay of this set; here they are far more common.

SMILES	APP 5'UTR act	STAT1 act	NF-kB expr up	AHR activator	PERK inh	MDM2 E3 inh
Cc1c(/C=N/NC(=O)CNc2ccccc2)c2ccccn2c1C(=O)c1ccccc1	3	103	0.52	53*	0	-10
O=C(N/N=C/c1ccc2ccccc2c1)c1ccc(COc2ccc3c(c2)CCC3)o1	13	115	1.2	47*	0	-19
CCOc1ccc2c(C)nc(NC3=NC(C)(C)C=C(C)N3)nc2c1	21	101	0.61	64*	-1	-5
COC(=O)c1ccc(CNC(=O)C2CCC(=O)N(CCCc3ccccc3)C2)cc1 (stereo not drawn)	/	/	/	1	/	/
O=C(Cc1ccc(F)cc1)Nc1nccs1	/	/	/	0	/	/
CCc1ccc(NC(=O)CCC(=O)N2CCSc3ccccc32)cc1	/	/	/	69*	/	/
COc1ccc(S(=O)(=O)N(CC(=O)NCC2CCCO2)C2CCCCC2)cc1OC (stereo not drawn)	/	/	/	-1	/	/
O=C(Nc1ccccc1)c1cccc(S(=O)(=O)Nc2ccccn2)c1	-17	101	1.2	3	0	4
Cc1csc(Nc2cccc3ccccc23)n1	22	104	1.4	21	1	-1
Cc1oncc1-c1csc(-c2ccccc2)n1	56	137*	2.3	-2	1	-19
O=C(N/N=C/c1cc(Br)cs1)c1ccccc1[N+](=O)[O-]	4	93	1.1	6	2	-5
CCCOc1ccc(C(=O)NC(=S)Nc2nc3ccccc3s2)cc1	13	105	1.1	82*	1	-11
CC(C)CC1c2[nH]c3ccccc3c2CCN1C(=O)CCC(=O)N(C)C (stereo not drawn)	9	103	1.1	13	0	9
COc1ccc(Nc2ccccc2NC(=O)c2ccccc2Br)cc1	/	/	/	3	/	/
CCc1ccccc1NC(=O)c1sc2nc(C)cc(C)c2c1N	/	/	/	67*	/	/
C/C(=N\NC(=O)c1c[nH]c2ccccc12)c1ccc2c(c1)OCO2	10	135*	0.84	93*	1	-6
COc1cc(OC)c(NC(=O)c2ccc(F)cc2)cc1Cl	17	98	2	2	1	0
COc1cccc(NC(=O)Cn2nnc(C(=O)Nc3ccccc3)c2N)c1	9	97	1.7	35	1	7
O=C(OCc1csc(-c2ccccc2)n1)c1ccc(O)cc1	64	150*	3.3	0	1	12
COc1ccc(CCn2c(S)nc3ccccc3c2=O)cc1	/	/	/	68*	/	/
CCCCOc1ccc(-c2cnc3ccccc3n2)cc1	/	149*	3.6*	-7	0	-62
CC(NC(=O)Cn1cccc1)c1ccccc1 (stereo not drawn)	/	/	/	-3	/	/
Cc1noc(C)c1C(=O)OC(C)C(=O)NC(C)c1ccc(Cl)cc1Cl (stereo not drawn)	/	/	/	6	/	/
O=C(Nc1ccc2oc(-c3ccccc3)nc2c1)c1cccs1	155*	143*	2.1	-10	0	2
COc1cccc(/C=C/C(=O)c2cccc([N+](=O)[O-])c2)c1	-5	104	1.2	-1	2	-20
SMILES	APP 5'UTR act	STAT1 act	NF-kB expr up	AHR activator	PERK inh	MDM2 E3 inh
CCOC(=O)c1sc(NC(=O)c2cccs2)cc1C	168*	138*	4*	-3	-1	-31
C=CCn1c(O)c(N=NC(=O)CNC(=O)Cc2ccccc2)c2ccccc21	/	/	/	53*	/	/
O=C1CCN(Cc2ccccc2)C=C1c1ccc(Cl)cc1	/	/	/	26	/	/
CCn1c(=O)c(C(=O)Nc2ncccc2O)c(O)c2ccccc21	/	/	/	10	/	/
CN(C)C1=NCCN1CC1CCCC1	/	/	/	-1	/	/
CC(C)CCNC(=O)CCC(=O)NNc1nc2ccccc2c2nc(-c3ccccc3)nn12	/	83	1.1	16	1	-12
CCNc1nc(-c2ccc(Cl)cc2)cs1	148*	149*	3.8*	-4	1	-4
CN(C(=O)c1ccco1)c1nc2c(s1)CCCC2	162*	130*	4.1*	-1	2	-58
CCC1=NN(C(=O)Cc2ccc([N+](=O)[O-])cc2)C(O)(C(C)(C)C)C1 (stereo not drawn)	8	83	3.5*	3	0	-1
CC(=O)NC(CC(=O)OCc1ccc([N+](=O)[O-])cc1)c1ccccc1 (stereo not drawn)	/	/	/	-1	/	/
COc1ccc(-c2ccnc3nc(/N=C/N(C)C)nn23)cc1	23	102	1.2	10	1	-3
Nc1ccc2nn(-c3cc([N+](=O)[O-])ccc3O)nc2c1	/	/	/	22	/	/
COC(=O)CCNCCSc1nnc(-c2ccco2)n1Cc1ccccc1	/	/	/	2	1	/
CCOc1ccc(-c2cn3ccccc3n2)cc1[N+](=O)[O-]	70	127	1.1	-5	-1	-17
Cc1ccc(C(=O)N/N=c2\oc3ccccc3cc2C(N)=O)cc1	/	/	/	23	/	/
COc1cc(Cl)cc(/C=C/c2ccc3cccc(O)c3n2)c1OC	/	/	/	40	/	/
O=C1/C(=C\c2ccco2)CCC/C1=C\c1ccco1	101	123	5.9*	9	-1	-3
CCCc1nc(Nc2nc3ccccc3o2)nc(C)c1C(=O)OCC	33	144*	3	13	0	-35
Cc1cc(/C=N\NC(=O)c2cccs2)c(C)n1-c1ccc2ncccc2c1	63	130*	1	11	-1	-16
COc1ccc(-c2cc(=O)c3cc(F)ccc3[nH]2)cc1	5	102	1.2	18	2	/
O=C(c1ccc(Cl)cc1Cl)C1(n2cncn2)Oc2ccccc2C1O (stereo not drawn)	32	107	0.9	66*	0	-8
Cc1cc(CN(C)C(=O)c2ccc3nc(Cc4ccccc4F)oc3c2)on1	/	/	/	8	/	/
Cc1ccc2nc(-c3sc4nc(C)cc(C)c4c3N)[nH]c2c1	170*	131*	2.8	-10	-1	-32
CCCCOc1ccc(-c2[nH]ncc2C=O)cc1	61	135*	1.8	27	2	-6
COc1cc(C(=O)OCc2ccc(C)cc2)cc(NC(=O)c2cccs2)c1OC	-16	94	0.94	58*	0	5
SMILES	APP 5'UTR act	STAT1 act	NF-kB expr up	AHR activator	PERK inh	MDM2 E3 inh
CCn1c(/C=C/c2ccccc2[N+](=O)[O-])nc2ccccc2c1=O	13	109	0.91	9	-1	-11
COc1ccc2c(c1)CC/C2=N\NC(=O)c1ccccc1	42	130*	1.5	2	0	6
COc1ccc(OC)c(Nc2nc(NCCCN(C)C)nc(N)c2[N+](=O)[O-])c1	/	/	/	38	-1	-10
CC(=O)Nc1ccc(-c2csc(N/N=C\c3ccncc3)n2)cc1	/	/	/	61*	0	-3
CCOC(=O)C1=C(N)Oc2cc(O)ccc2C1c1ccc(Br)cc1 (stereo not drawn)	/	/	/	1	/	/
CCc1ccc(-c2nc(CCl)cs2)cc1	48	147*	2.6	2	1	-19
COc1c(Cl)cc(Cl)cc1/C=C/C(=O)c1ccc(NC(=O)c2cccs2)cc1	-11	109	5.7*	9	0	10
Cc1ccc(C)c(OCCn2ccnc2)c1	/	/	/	20	/	/
